pKd: −log10 of the molar value.
Assays:
[1] = target: T1, RGS17ΔN–Gαo interaction in HEK293T cells (Homo sapiens, UniProt Q9UGC6); test: Confocal localization of GFP-RGS17ΔN cotransfected with hGαo; type: cell-based; details: for delocalization of RGS17ΔN from the cell membrane: 100 µM; for delocalization of RGS17ΔN from the cell membrane, GFP signal quantification: 10 µM, longer time course
T1 sequence (Q9UGC6 61-210): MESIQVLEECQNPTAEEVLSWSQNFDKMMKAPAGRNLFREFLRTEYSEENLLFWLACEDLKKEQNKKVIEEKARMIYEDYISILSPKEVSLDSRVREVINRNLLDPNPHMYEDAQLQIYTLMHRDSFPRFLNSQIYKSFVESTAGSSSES

[2] = tested on: RGS17ΔN–Gαo interaction in HEK293T cells; test: as above; type: cell-based; details: 100 µM, imaging time course
RGS17 [3] = target: T2, RGS17 (Homo sapiens, UniProt Q9UGC6); test: Isothermal titration calorimetry; type: binding; details: for change in enthalpy ΔH / entropic change TΔS / protein:ligand binding stoichiometry / ΔG binding: ITC
T2 sequence (Q9UGC6 72-206 limits assumed): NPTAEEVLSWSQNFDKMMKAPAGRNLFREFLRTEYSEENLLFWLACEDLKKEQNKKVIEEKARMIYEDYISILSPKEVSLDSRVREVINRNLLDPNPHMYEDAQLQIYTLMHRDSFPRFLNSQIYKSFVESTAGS

RGS17 [4] = target: T2, RGS17; test: Differential scanning fluorimetry; type: binding; details: DSF
[5] = target: T3, RGS17–Gαo interaction in HEK293T cells (Homo sapiens, UniProt Q9UGC6); test: Confocal localization of GFP full-length RGS17 cotransfected with Gαo; type: cell-based; details: 100 µM, 10 min
T3 sequence (Q9UGC6 1-210): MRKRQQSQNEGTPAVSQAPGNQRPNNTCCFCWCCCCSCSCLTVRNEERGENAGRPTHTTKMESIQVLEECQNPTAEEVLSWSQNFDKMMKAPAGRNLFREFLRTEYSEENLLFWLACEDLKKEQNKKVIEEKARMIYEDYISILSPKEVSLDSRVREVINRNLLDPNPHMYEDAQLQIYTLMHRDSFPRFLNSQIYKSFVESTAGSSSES
Outline: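 HEK293T cells were plated at 25 000 per well on poly-D-lysine-coated glass-bottom plates and held overnight at 37 °C, 5% CO2. They were cotransfected with hGαo (pcDNA 3.1(+)) and pAcGFP-RGS17FL using Lipofectamine 2000. At 24 h the medium was replaced with serum-free, phenol-red-free DMEM. Test compound was added at 2× in that medium to give 1× final (0.07–0.8% DMSO). Live cells were imaged by confocal microscopy.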

RWPE-1 cells = test: Prostate cell growth, RWPE-1; type: cell-based; details: immortalized epithelial, normal cells
A549 lung tumor cells = test: Growth of A549 lung tumor cells; type: cell-based; details: up to 1 µM, 6 days in culture, relative to DMSO control
Outline: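 Subconfluent A549 cells were trypsinized, counted and plated at 1000 per well in 24-well plates, then left to attach overnight. Triplicate wells received test compound or matched DMSO (≤0.2% final). Confluence was imaged every 2 h for 6 days, with images checked to exclude morphology effects. Change in confluence was expressed relative to DMSO and plotted against concentration. IC50 was solved by linear regression at 0.5 relative growth.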

CREB phosphorylation = CREB phosphorylation upon stimulation with forskolin; type: cell-based; details: compared to DMSO-treated controls, data not shown
TEM4-18 cells = test: Prostate tumor cell growth, TEM4-18; type: cell-based; details: dose-response
PC3E cells = test: Prostate tumor cell growth, PC3E; type: cell-based; details: for inhibition of PC3E cell growth: dose-response; for sensitization of PC3E cells by overexpression of RGS17: transient transfection, data not shown
RGS17ΔN (1ZV4 construct) = target: T4, RGS17ΔN (1ZV4 construct) (Homo sapiens, UniProt Q9UGC6); test: Covalent modification of RGS17 by ESI-TOFMS; type: binding; details: ESITOFMS, 5:1 test compound to RGS17, 72 h
T4 sequence (Q9UGC6 72-206): T2 sequence (Q9UGC6 72-206 limits assumed)
Outline: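 Protein: RGS17ΔN (1ZV4 construct) at 20 µM in 25 mM HEPES, 100 mM NaCl, 5% DMSO, pH 8. Incubated at 4 °C for 72 h with or without 100 µM test compound. Dialysed 24 h at 4 °C against 25 mM NH4HCO3 and 100 µM NaCl to remove noncovalent compound, with a second dialysis for some compounds. Analysed by direct-infusion positive-mode ESI-TOF with spectral deconvolution.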

[6] = Solubility in aqueous buffer for ITC; type: physicochemical; details: at the high concentration needed for the ITC experiment
Gα protein = Gα protein (Homo sapiens, UniProt P09471); test: Differential scanning fluorimetry; type: binding; details: DSF, data not shown
Sequence of Gα protein (P09471 whole entry): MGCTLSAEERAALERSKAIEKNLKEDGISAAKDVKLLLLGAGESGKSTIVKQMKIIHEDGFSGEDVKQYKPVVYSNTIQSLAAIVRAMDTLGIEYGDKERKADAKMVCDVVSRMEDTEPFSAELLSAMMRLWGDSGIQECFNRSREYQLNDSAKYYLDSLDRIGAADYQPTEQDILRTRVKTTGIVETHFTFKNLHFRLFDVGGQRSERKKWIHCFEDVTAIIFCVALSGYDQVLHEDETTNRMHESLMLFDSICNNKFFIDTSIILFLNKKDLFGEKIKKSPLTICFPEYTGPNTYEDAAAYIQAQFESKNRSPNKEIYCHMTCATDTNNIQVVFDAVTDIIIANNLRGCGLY

Row | SMILES | delocalization of RGS17ΔN from the cell membrane [1] | gross morphological changes indicative of cytotoxicity [2] | pKd (RGS17 [3]) | change in enthalpy ΔH (RGS17 [3]) [kcal/mol] | entropic change TΔS (RGS17 [3]) [kcal/mol] | protein:ligand binding stoichiometry (RGS17 [3]) | ΔG binding (RGS17 [3]) [kcal/mol] | melting temperature (Tm) shift for RGS17 (RGS17 [4]) | localization of GFP full-length RGS17 [5] | growth arrest of RWPE-1 cells (RWPE-1 cells) | inhibition of A549 cell growth (A549 lung tumor cells) | reduction of CREB phosphorylation (CREB phosphorylation) | inhibition of TEM4-18 cell growth (TEM4-18 cells) | inhibition of PC3E cell growth (PC3E cells) | sensitization of PC3E cells by overexpression of RGS17 (PC3E cells) | delocalization of RGS17ΔN from the cell membrane, GFP signal quantification [1] | covalent adduct formation with RGS17 (RGS17ΔN (1ZV4 construct)) | solubility in aqueous buffer [6] | shift in Tm for the G protein (Gα protein)
1 | Cc1ccc(-n2sc(=O)n(Cc3ccc(F)cc3)c2=O)cc1 [CCG-50014, reference compound] | did not result in RGS17ΔN delocalization from the membrane | significant cell shrinkage |  |  |  |  |  |  |  |  |  |  |  |  |  |  |  |  | 
2 | C[n+]1cc2c3c(ccc2c2ccc4cc5c(cc4c21)OCO5)OCO3 [compound 1, sanguinarine] | disrupt RGS17–Gα interaction | lack of gross morphological changes | 6.00 | -0.148 | 8.0202 | 0.82 | -8.168 | only minor melting temperature (Tm) shifts | remained at the membrane | caused growth arrest | sub-micromolar inhibition | trended toward the proposed mechanism | inhibited the growth | inhibited the growth | did not result in a sensitization | loss of this enrichment at T = final | could not be detected |  | 
3 | CC1=C(O)C(=O)C=C2C1=CC=C1[C@@]2(C)CC[C@@]2(C)[C@@H]3C[C@](C)(C(=O)O)CC[C@]3(C)CC[C@]12C [compound 2, celastrol] | disrupt RGS17–Gα interaction | lack of gross morphological changes |  |  |  |  |  | only minor melting temperature (Tm) shifts |  | caused growth arrest | sub-micromolar inhibition |  | inhibited the growth | inhibited the growth | did not result in a sensitization | loss of this enrichment at T = final | both singly and doubly adducted species | not soluble | 
4 | CC(C)=CCC[C@]1(C)C=Cc2c(O)c3c(c(CC=C(C)C)c2O1)O[C@]12C(=C[C@@H]4C[C@H]1C(C)(C)O[C@@]2(C/C=C(/C)C(=O)O)C4=O)C3=O [compound 3, (−)-gambogic acid] |  |  |  |  |  |  |  |  |  |  |  |  |  |  |  |  |  |  | drastic negative shift
5 | O=c1c(-c2cc(O)c(O)c(O)c2)coc2cc(O)c(O)c(O)c12 [compound 4, irigenol] | disrupt RGS17–Gα interaction | lack of gross morphological changes |  | -2.158 | 6.2313 | 0.33 | -8.389 | only minor melting temperature (Tm) shifts |  |  | did not demonstrate any level of growth inhibition | trended toward the proposed mechanism |  |  |  | demonstrated the same trend | could not be detected |  | 

Reference: article PMC5567870 (Journal of natural products, 2017)
